SIAE primary – human SIAE inhibitors, primary screen, biochemical, fluorescence polarization, FP-Rh probe, 1536-well HTS. Sialate O-acetylesterase (Homo sapiens), Q9HAT2. SIAE FP-Rh probe binding. inhibition, % at 9.66 µM. 0.69% of 370,000 active;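 active means inhibition above a cutoff: mean of compounds within the control limits plus 3 SD of those, cut at about 17% in these data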;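 further: 0% = plate median of compound wells and 100% = probe without SIAE protein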
TCR CD3 inh – inhibitors of human TCR-CD3 interaction, primary screen, biochemical, fluorescence, TAMRA-labeled TCR probe | 0.37% of 360,000 active | AID 651800, 2012 | inhibition, % at 9.4 µM; in the data active means inhibition above about 19%;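 further: recombinant mutant TCR 2C K166C tagged with TAMRA read by polarization; 0% = receptor in buffer alone and 100% = receptor with positive control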
ABHD4 inh – ABHD4 inhibitors, primary screen, biochemical, fluorescence polarization, mouse | (Lyso)-N-acylphosphatidylethanolamine lipase (Mus musculus), Q8VD66 | purified mABHD4, FP-Rh probe fluorescence polarization | inhibition, % at 8.92 µM | 0.54% of 370,000 active | AID 720543, 2013;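 active means inhibition exceeding the mean over every tested compound plus 3 SD, cut at about 30% in these data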;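 further: 0% = plate median of compound wells and 100% = S159A mutant with DMSO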
Target sequence (Q8VD66 whole entry, looked up): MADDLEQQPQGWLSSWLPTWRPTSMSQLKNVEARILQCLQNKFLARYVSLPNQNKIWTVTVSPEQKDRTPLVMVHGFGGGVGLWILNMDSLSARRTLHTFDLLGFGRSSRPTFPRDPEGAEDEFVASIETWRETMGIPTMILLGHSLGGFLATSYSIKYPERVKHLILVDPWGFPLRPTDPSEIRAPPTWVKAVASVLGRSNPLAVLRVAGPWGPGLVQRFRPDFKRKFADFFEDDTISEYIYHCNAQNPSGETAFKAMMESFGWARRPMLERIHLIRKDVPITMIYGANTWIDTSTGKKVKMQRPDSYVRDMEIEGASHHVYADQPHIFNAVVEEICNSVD
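Doses – 8.92 µM, single dose · Material – wild-type mouse ABHD4 protein · Replication – single well per compound (singlicate) · Measure – percent inhibition of probe binding, normalized to plate controls · Schedule – 45 min compound pre-incubation plus 60 min probe step, 25 °C · Detection – fluorescence polarization with parallel and perpendicular emission, 525/598 nm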
rCAG RNA binder – binders of r(CAG) RNA repeats, primary screen, biochemical, fluorescence. AID 651821, 2012. 1.3% of 370,000 active. inhibition, % at 3 µM. r(CAG) RNA repeat, TO-PRO-1 dye displacement fluorescence;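 active means inhibition above the plate cutoff, the mean of all test compounds on that plate plus 3 SD, cut at about 35% in these data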;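 further: 0% = DMSO alone and 100% = 100 µM mitoxantrone as full dye displacement; higher means more dye released from RNA so lower well fluorescence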
PRMT1 inh – PRMT1 methyltransferase inhibitors, primary screen, biochemical, fluorescence polarization | recombinant PRMT1, activity-based probe fluorescence polarization | inhibition, % at 2.79 µM | 1.3% of 370,000 active;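 active means inhibition above about 21% made by adding two undisclosed values, limit read from the data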
Target sequence (Q99873 whole entry, looked up): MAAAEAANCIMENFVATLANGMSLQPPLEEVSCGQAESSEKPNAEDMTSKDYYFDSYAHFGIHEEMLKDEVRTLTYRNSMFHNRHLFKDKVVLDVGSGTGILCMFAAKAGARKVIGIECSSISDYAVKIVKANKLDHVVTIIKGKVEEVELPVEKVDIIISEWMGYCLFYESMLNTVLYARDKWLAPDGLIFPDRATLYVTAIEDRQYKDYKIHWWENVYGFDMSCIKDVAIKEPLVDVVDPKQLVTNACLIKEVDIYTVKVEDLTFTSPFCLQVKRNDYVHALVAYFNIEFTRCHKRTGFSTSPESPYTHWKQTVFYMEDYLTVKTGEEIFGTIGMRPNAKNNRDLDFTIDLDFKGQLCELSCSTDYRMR
rCAG binder conf – small molecules binding CAG repeat RNA – biochemical, fluorescence, confirmation; shares compounds with rCAG RNA binder; r(CAG) RNA repeat, TO-PRO-1 dye displacement fluorescence; inhibition, % at 3 µM; 70% of 4,300 active;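 active means inhibition above a per-plate cutoff, the mean inhibition of sample wells plus 3 SD, cut at about 35% in these data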;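 further: loss of TO-PRO-1 fluorescence as compound displaces dye from 1x1 AA loop RNA; 0% = DMSO only wells and 100% = 100 µM mitoxantrone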
dCAG dye counter – displacement of TO-PRO-1 from CAG DNA duplex, counter-screen for rCAG RNA repeat binder project, biochemical, fluorescence, TO-PRO-1 dye, d(CAG) DNA oligo. inhibition, % at 3 µM. d(CAG) DNA oligo TO-PRO-1 dye displacement. 94% of 4,300 active. AID 652068, 2013. shares compounds with rCAG RNA binder;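 active means inhibition above its plate's cutoff, the mean test-well inhibition plus 3 SD, cut at about 4.8% in these data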;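 further: 0% = DNA dye mix with DMSO and 100% = 100 µM mitoxantrone; hits displace the dye from DNA and so lower well fluorescence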
Starred values were filed as active, the others as inactive; . = no result shown. An excerpt weighted towards active compounds, which were near 3.3% of everything screened.

SMILES	SIAE primary	TCR CD3 inh	ABHD4 inh	rCAG RNA binder	PRMT1 inh	rCAG binder conf	dCAG dye counter
O=C(O)[C@H]1CCCN1C(=O)c1ccccc1N1C(=O)[C@@H]2Cc3c([nH]c4ccccc34)C(c3cccc(Cl)c3)N2C1=O (stereo partly specified)	-50.0	-3.5	-31.5	38.8*	-0.1	64.7*	22.3*
Cc1ccc(/C=C/C(=O)Nc2cccnc2)o1	8.4	1.9	0.6	4.5	14.0	.	.
O=C(NNC(=O)c1ccc2c(=O)n3c(nc2c1)CCC3)c1ccc(Cl)cc1	2.6	4.4	-3.8	0.8	-2.4	.	.
N=C1/C(=C\c2ccc(OC(=O)c3ccccc3Cl)cc2)C(=O)N=C2SC(N3CCOCC3)=NN12	-0.6	1.5	9.2	37.0*	2.9	63.2*	26.5*
CC(=O)c1cc(-c2cnn(Cc3ccccc3)c2)c(=O)n2c1CCC2	-5.4	.	-2.0	0.0	-5.6	.	.
Cc1ccc(CN2CCCCC(NC(=O)Nc3cccc([N+](=O)[O-])c3)C2=O)cc1 (stereo unspecified)	-1.7	.	10.2	8.1	0.8	.	.
CCOc1ccccc1NC(=O)CCC(=O)O	-4.7	-0.7	0.5	-0.3	-0.3	.	.
O=C(Cc1csc(NC(=O)Nc2cccc(Cl)c2)n1)NCc1ccccn1	-2.8	-8.5	-12.7	38.6*	0.4	15.3	14.4*
Cc1cccc(Cc2cnc(N3C(=N)SC(c4ccccc4)C3=O)s2)c1 (stereo unspecified)	-0.8	-8.4	-8.8	39.6*	1.6	53.3*	18.4*
COc1cc(OC)c(NC(=O)c2cc3ccccc3cc2O)cc1Cl	6.5	-8.6	6.9	34.9*	1.4	46.6*	22.5*
COCCCNC(=O)c1ccc2c(c1)NC(=O)C(C)(C)O2	2.4	.	1.7	3.0	-1.6	.	.
O=C1N=c2ccccc2=C1c1sc(Nc2ccc(O)cc2)nc1O	15.4	-1.8	6.2	40.8*	2.1	25.9	17.8*
Cc1ccc(Sc2ccc(/C=C3/C(=O)NN(c4ccccc4)C3=O)o2)cc1	-2.9	6.0	6.0	35.3*	8.1	80.7*	46.1*
CC1=C2NC(N)=[N+](CC3CC3)C(Cc3ccccc3)[C@@H]2n2c(=O)n(-c3ccccc3)c(=O)n2C1 (stereo partly specified)	3.0	.	2.9	14.7	-0.7	.	.
O=C(NCCN1CCC(n2c(=O)[nH]c3ccccc32)CC1)c1cccc(F)c1	2.2	4.3	7.1	-0.1	-2.6	.	.
CCn1cc(C(=O)N2CCN(Cc3ccc(C)cc3)CC2)c(=O)c2ccc(C)nc21	-0.3	.	4.4	4.4	-2.6	.	.
CN(CCc1ccccn1)C(=O)c1ccc(Sc2ccccc2Cl)c([N+](=O)[O-])c1	-1.9	.	-2.1	-0.1	1.6	.	.
CC1CCC2(CCC(=O)N2C[C@@H](O)c2ccccc2)CC1 (stereo partly specified)	5.5	.	3.6	.	3.1	.	.
CCOc1ccc(-c2cccc(NS(=O)(=O)c3cc([N+](=O)[O-])ccc3C)c2)nn1	-4.5	-5.6	0.0	37.8*	6.7	42.9*	13.0*
COc1ccccc1Nc1nc2ccccc2n2cnnc12	-4.0	-0.2	0.8	77.2*	-5.2	7.0	1.4
CCOC(=O)C1CCCCN1C(=O)[C@@H]1CC=C[C@@H]2CCN(c3ccccc3)C(=O)[C@@H]21 (stereo partly specified)	3.9	.	0.3	.	-1.0	.	.
CCOc1ccc(Cc2c(C)[nH]c3ccc(C(=O)O)cc3c2=S)cc1	-3.0	9.0	-19.1	36.4*	19.7	31.6	7.6*
COC(=O)[C@]12C[C@H](CC(=O)NCC34CC5CC(CC(C5)C3)C4)C(=O)N(Cc3ccco3)C1=C[C@H](C(C)(C)C)O[C@@H]2C	-5.8	.	-3.5	4.7	3.0	.	.
CC[C@H](CCCc1ccc(OC)cc1)CCC(=O)N1CCOCC1	-4.1	.	2.9	-0.3	3.0	.	.
O=[N+]([O-])c1nccn1CCCCCCCCCCCN1CCOCC1	5.2	5.4	5.5	-0.6	-1.8	.	.
SMILES	SIAE primary	TCR CD3 inh	ABHD4 inh	rCAG RNA binder	PRMT1 inh	rCAG binder conf	dCAG dye counter
CC/C(=N\Nc1ccnc2cc(Cl)ccc12)c1ccc(O)cc1	7.6	3.8	0.2	8.6	12.1	.	.
CNC(=S)Nc1cc(S(=O)(=O)Nc2cc(Cl)ccc2Cl)ccc1N1CCCC1	4.1	-5.0	9.5	36.9*	7.4	43.5*	18.9*
CN(C)CCP(=O)(c1ccccc1)c1ccccc1	-0.4	-1.6	-2.3	4.2	-3.0	.	.
Cc1ccc(-c2cc(C(=O)NN=Cc3ccc(-c4ccccc4)cc3)[nH]n2)cc1	1.9	.	1.6	10.0	-4.7	.	.
COc1ccc(/C=N/NC(=O)c2ccc(O)cc2O)cc1CSc1ccccn1	8.1	13.6	-51.2	35.9*	2.2	32.1	12.0*
COCc1cc(N2CCN(C(=O)OC(C)(C)C)C[C@@H]2C)ccc1N1C[C@@H](C)O[C@@H](C)C1	6.0	5.7	-5.9	0.5	-0.4	.	.
COc1ccc(OC)c(S(=O)(=O)N2CCC(C(=O)NCc3cccs3)CC2)c1	6.4	.	-4.0	4.0	-4.6	.	.
COc1ccc(/C=C/C(=O)NC(=S)Nc2ccc(S(=O)(=O)Nc3ccc(OC)nn3)cc2)cc1	-8.5	2.4	10.3	69.8*	-0.3	66.1*	32.5*
N#CC1=C(SCC(=O)NC2CC2)NC(=O)C(C#N)C12CCCCC2 (stereo unspecified)	0.9	3.4	1.7	1.9	-0.3	.	.
COc1cc(/C=C2\C(=N)N3N=C(S(C)(=O)=O)SC3=NC2=O)cc(OC)c1OCCOc1cccc(C)c1	-17.6	6.2	16.9	50.7*	0.0	88.7*	68.6*
C[C@H]1[C@@H](OC(=O)Nc2ccccc2Cl)CC[C@@]23CCCN2C(=O)CCC[C@@H]13	2.1	.	3.9	.	-0.7	.	.
Cc1oc2c(C)c3oc(=O)c(CCC(=O)N4CCC(C(=O)NCCC(=O)O)(c5ccccc5)CC4)c(C)c3cc2c1C	0.9	-1.1	0.2	35.4*	4.9	57.8*	16.3*
O=C(N/N=C/c1ccccn1)c1ccccc1	-3.0	-5.5	-3.6	0.6	-0.8	.	.
CCOC(=O)C1=C(C)N(C[C@@H]2CC[C@@H](Cc3ccc(-c4ccccc4)cc3)O2)C(=O)NC1c1ccc(SCc2ccco2)c([N+](=O)[O-])c1 (stereo partly specified)	-11.0	5.7	12.9	48.7*	17.2	36.1*	19.0*
CN(c1ccc(OCC(=O)Nc2ccc(S(N)(=O)=O)cc2)cc1)S(=O)(=O)c1ccc(F)cc1	-6.0	-5.2	-1.0	6.7	0.5	.	.
Cc1[nH]n(-c2ccccc2)c(=O)c1N=Nc1c(O)cc(S(=O)(=O)N(C)C)c2ccccc12	0.2	13.6	-16.4	41.7*	3.0	89.0*	66.9*
